Laboratory results reported in ChEMBL document CHEMBL4673290, “Diazaspirononane Nonsaccharide Inhibitors of O-GlcNAcase (OGA) for the Treatment of Neurodegenerative Disorders” (J Med Chem, 2020).
≈ marks a conversion by molar mass, not a printed value.

How the values were obtained:
Protein O-GlcNAcase = Protein O-GlcNAcase (Homo sapiens, UniProt O60502); experiment: Inhibition of OGA in HEK293 cells induced with human Tau […] mutant assessed as increase in O-GlcNAcylated protein levels measured after 6 hrs by Hoechst 33342 dye based fluorescence analysis; type: cell-based
Sequence of Protein O-GlcNAcase (O60502 whole entry, looked up, stated change not applied): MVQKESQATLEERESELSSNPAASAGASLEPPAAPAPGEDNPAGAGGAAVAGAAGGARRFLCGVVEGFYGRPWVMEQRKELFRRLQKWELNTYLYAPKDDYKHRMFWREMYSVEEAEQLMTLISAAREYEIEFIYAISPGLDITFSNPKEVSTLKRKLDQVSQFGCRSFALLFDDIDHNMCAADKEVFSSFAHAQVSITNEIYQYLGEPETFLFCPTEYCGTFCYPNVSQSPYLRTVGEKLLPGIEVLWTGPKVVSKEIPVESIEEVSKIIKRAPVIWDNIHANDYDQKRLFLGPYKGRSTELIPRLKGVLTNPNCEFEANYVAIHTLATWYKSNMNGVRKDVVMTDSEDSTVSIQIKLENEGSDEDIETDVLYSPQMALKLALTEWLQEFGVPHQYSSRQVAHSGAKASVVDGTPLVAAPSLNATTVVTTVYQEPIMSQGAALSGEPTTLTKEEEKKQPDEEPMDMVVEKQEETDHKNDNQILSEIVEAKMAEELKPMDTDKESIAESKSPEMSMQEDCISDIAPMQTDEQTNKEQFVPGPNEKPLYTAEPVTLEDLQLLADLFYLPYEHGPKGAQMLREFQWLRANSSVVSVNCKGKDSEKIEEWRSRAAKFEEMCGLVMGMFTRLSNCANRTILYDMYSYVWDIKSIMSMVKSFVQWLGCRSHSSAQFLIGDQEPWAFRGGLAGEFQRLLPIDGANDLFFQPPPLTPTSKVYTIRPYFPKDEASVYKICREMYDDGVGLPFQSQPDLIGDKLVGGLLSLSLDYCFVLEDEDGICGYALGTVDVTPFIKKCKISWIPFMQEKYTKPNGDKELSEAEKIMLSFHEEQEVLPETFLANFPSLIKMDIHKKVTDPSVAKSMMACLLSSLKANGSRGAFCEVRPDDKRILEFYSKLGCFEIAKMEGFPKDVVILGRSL
In short: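 Janssen HEK293 line inducible for P301L human Tau 2N4R, seeded two days before at 4000 cells/well in low-glucose assay medium. Compound exposure 6 h with 0.2% DMSO. Cells fixed with 4% PFA, permeabilized, then stained with CTD110.6 anti-O-GlcNAc (1/1000, 4 °C overnight) and a fluorescent secondary. Readout was 488 nm intensity over nine fields; Hoechst nuclei counted. Thiamet-G 200 μM defined maximum. IC50 by nonlinear regression.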

[1] = Inhibition of human recombinant full-length OGA transcript variant 1 expressed in HEK293T cells using FM-GlcNAc as substrate preincubated for 60 mins followed by addition of substrate and measured after 6 hrs by fluorescence assay
In short: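 Full-length human OGA, 2 nM, preincubated with compound for 60 min at room temperature. FM-GlcNAc substrate at 100 μM final, in 200 mM citrate/phosphate pH 7.2 with 0.005% Tween-20 and ≤1% DMSO. Run 6 h at room temperature, stopped with 500 mM carbonate pH 11.0. Fluorescence read at 485/538 nm. IC50 and Hill coefficient from least-squares fit, normalised to no-inhibitor and saturating reference controls.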

[2] = Inhibition of clostridium perfringens OGA using FM-GlcNAc as substrate preincubated for 60 mins followed by addition of substrate and measured after 6 hrs by fluorescence assay
P-gp (MDR1) = experiment: Efflux ratio of apparent permeability across basolateral to apical over apical to basolateral side in MDCK2-MDR1 cells at 5 uM measured after 120 mins in absence of P-gp inhibitor GF120918 by LC-MS/MS analysis; settings: dog, MDCK-MDR1
in vitro [3] = settings: mouse, liver microsomes, CLH
in vitro [4] = settings: human, liver microsomes, CLH
[5] = Dissociation constant, pKa of the compound; type: physicochemical
[6] = Kinetic solubility of compound at pH 2; type: physicochemical; settings: buffer, read-out: Kinetic_solubility
[7] = Kinetic solubility of compound at pH 7.4; type: physicochemical; settings: buffer, read-out: Kinetic_solubility
[8] = Oral bioavailability in male CD1 mouse at 30 mg/kg, compound dissolved in water measured after 24 hrs by LC-MS/MS analysis; type: ADME, organism-based; settings: in vivo
In short: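 Male CD1 mice, three per arm: 1 mg/kg iv in 0.9% saline and 30 mg/kg po as a solution in water adjusted to about pH 4. Serial blood to 24 h. Plasma levels measured by LC-MS/MS after acetonitrile precipitation. Bioavailability derived from iv and po exposure.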

[9] = AUC (0 to last) in male CD1 mouse at 30 mg/kg, po compound dissolved in water measured after 24 hrs by LC-MS/MS analysis; type: ADME, organism-based; set-up: route oral, time 24 hrs, dose 30 mg/kg; settings: in vivo
In short: (§1)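 Three male CD1 mice per arm; oral solution in water adjusted to about pH 4. Blood taken at 0.5, 1, 2, 4, 7 and 24 h. Plasma protein-precipitated with acetonitrile and the supernatant quantified by qualified LC-MS/MS.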

[10] = Cmax in male CD1 mouse at 30 mg/kg, po compound dissolved in water measured after 24 hrs by LC-MS/MS analysis; type: ADME, organism-based; set-up: route oral, dose 30 mg/kg, time 24 hrs; settings: in vivo; in short: as §1
[11] = Volume of distribution at steady state in male CD1 mouse at 1 mg/kg, iv compound dissolved in saline measured after 24 hrs by LC-MS/MS analysis; type: ADME, organism-based; settings: in vivo, read-out: Vdss
In short: (§2)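 Single 1 mg/kg iv dose in 0.9% saline to three male CD1 mice. Blood sampled at 0.117, 0.333, 1, 2, 4, 7 and 24 h. Plasma prepared by acetonitrile protein precipitation and analysed by qualified LC-MS/MS.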

[12] = Clearance in male CD1 mouse at 1 mg/kg, iv compound dissolved in saline measured after 24 hrs by LC-MS/MS analysis; type: ADME, organism-based; settings: in vivo; in short: as §2

| SMILES | IC50 (Protein O-GlcNAcase) | IC50 [1] | other results |
| --- | --- | --- | --- |
| Cc1cc(N2CCC3(CCN(Cc4ccc5c(c4)OCO5)C3)C2)n2ncnc2n1 (configuration not stated) | > 1000 nM | 129 nM |  |
| CC(=O)Nc1ncc(CN2CCC3(CCC(Cc4cc(C)nc(C)c4)C3)C2)s1 (configuration not stated) | 537 nM | 309 nM |  |
| CC(=O)Nc1ncc(CN2CC3(CCN(c4cc(C)nc5ncnn45)C3)C2)s1 | 10000 nM | 34 nM | IC50 [2]: 3300 nM |
| CC(=O)Nc1ncc(CN2CC[C@]3(C2)C[C@@H](Cc2cc(C)nc(C)c2)C3)s1 | 295 nM | 209 nM |  |
| CC(=O)Nc1ncc(CN2CCC3(C2)CN(c2cc(C)nc4ncnn24)C3)s1 | 9330 nM | 41 nM |  |
| CC(=O)Nc1ncc(CN2CC[C@]3(C2)C[C@@H](Oc2cc(C)nc(C)c2)C3)s1 |  | 550 nM |  |
| CC(=O)Nc1ncc(CN2CCC3(CCN(c4cc(C)nc5ncnn45)C3)C2)s1 (configuration not stated) | 575 nM | 4 nM | IC50 [2]: 290 nM; efflux ratio at 2 h, 5 µM (P-gp (MDR1)): 13.5; microsomal CLint at 1 h, 1 µM (in vitro [3]): < 13 µL/min/mg; microsomal CLint at 1 h, 1 µM (in vitro [4]): < 8 µL/min/mg |
| CC(=O)Nc1ncc(CN2CC[C@]3(C2)C[C@H](Oc2cc(C)nc(C)c2)C3)s1 |  | 1000 nM |  |
| CC(=O)Nc1ncc(CN2CCC3(CCC(COc4cc(C)nc(C)c4)C3)C2)s1 (configuration not stated) | 501 nM | 135 nM |  |
| CC(=O)Nc1ncc(CN2CC[C@]3(C2)C[C@H](Cc2cc(C)nc(C)c2)C3)s1 | 240 nM | 204 nM |  |
| CC(=O)Nc1ncc(CN2CCC3(CCC(c4cc(C)nc(C)c4)C3)C2)s1 (configuration not stated) | 214 nM | 66 nM |  |
| CC(=O)Nc1ncc(CN2CCC3(CC(c4cc(C)nc(C)c4)CO3)C2)s1 (configuration not stated) | 603 nM | 21 nM |  |
| CC(=O)Nc1ncc(CN2CCC3(CCN(c4cc(C)nc(C)c4)C3)C2)s1 (racemic) | 141 nM | 6 nM | pKa [5]: 10.4; efflux ratio at 2 h, 5 µM (P-gp (MDR1)): 1.6; microsomal CLint at 1 h, 1 µM (in vitro [3]): < 8 µL/min/mg; microsomal CLint at 1 h, 1 µM (in vitro [4]): < 8 µL/min/mg |
| CC(=O)Nc1ncc(CN2CCC3(CCN(c4cc(C)nc(C)n4)C3)C2)s1 (racemic) | 170 nM | 13 nM |  |
| CC(=O)Nc1ncc(CN2CCC3(CCN(c4cc(C)nc5ccccc45)C3)C2)s1 (racemic) | 39 nM | 9 nM | solubility kinetic [6]: 87 µM (≈ 36.7 µg/mL); solubility kinetic [7]: 71 µM (≈ 29.9 µg/mL) |
| Cc1cc(N2CCC3(CCN(Cc4ccc5sc(C)nc5c4)C3)C2)n2ncnc2n1 (racemic) | > 1000 nM | 22 nM |  |
| CC(=O)Nc1ncc(CN2CCC3(CCN(c4cc(C)nc(C(F)(F)F)c4)C3)C2)s1 (racemic) | 380 nM | 19 nM | efflux ratio at 2 h, 5 µM (P-gp (MDR1)): 32.2; microsomal CLint at 1 h, 1 µM (in vitro [3]): 55 µL/min/mg; microsomal CLint at 1 h, 1 µM (in vitro [4]): 46 µL/min/mg |
| CC(=O)Nc1ncc(CN2CCC3(CC(COc4cc(C)nc(C)c4)C3)C2)s1 (racemic) |  | 316 nM |  |
| CC(=O)Nc1ncc(CN2CC[C@]3(C[C@H](Oc4cc(C)nc(C)c4)CO3)C2)s1 (racemic) | 537 nM | 30 nM |  |
| CC(=O)Nc1ncc(CN2CCC3(CC(c4cc(C)nc(C)c4)C3)C2)s1 (racemic) | 182 nM | 36 nM |  |
| CC(=O)Nc1ncc(CN2CCC3(CCN(c4cc(C)n5ccnc5n4)C3)C2)s1 (racemic) | 437 nM | 1 nM | efflux ratio at 2 h, 5 µM (P-gp (MDR1)): 1.2; microsomal CLint at 1 h, 1 µM (in vitro [3]): 16 µL/min/mg; microsomal CLint at 1 h, 1 µM (in vitro [4]): < 8 µL/min/mg |
| Cc1cc(N2CCC3(CCNC3)C2)n2ncnc2n1 (racemic) | > 10000 nM | 3240 nM |  |
| COc1cc(N2CCC3(CCN(Cc4cnc(NC(C)=O)s4)C3)C2)cc(C)n1 (racemic) | 56 nM | 6 nM | efflux ratio at 2 h, 5 µM (P-gp (MDR1)): 27.7; microsomal CLint at 1 h, 1 µM (in vitro [3]): 12 µL/min/mg; microsomal CLint at 1 h, 1 µM (in vitro [4]): < 8 µL/min/mg |
| CC(=O)Nc1ncc(CN2CCC3(CCN(c4cc(C)cc(C)n4)C3)C2)s1 (racemic) | 46 nM | 4 nM | efflux ratio at 2 h, 5 µM (P-gp (MDR1)): 24.8; microsomal CLint at 1 h, 1 µM (in vitro [3]): 264 µL/min/mg; microsomal CLint at 1 h, 1 µM (in vitro [4]): 101 µL/min/mg |
| Cc1cc(N2CCC3(CCN(Cc4ccc5nccnc5c4)C3)C2)n2ncnc2n1 (racemic) | > 10000 nM | 74 nM |  |
| CC(=O)Nc1ncc(CN2CC[C@]3(C[C@@H](Oc4cc(C)nc(C)c4)CO3)C2)s1 (racemic) |  | 209 nM |  |
| CC(=O)Nc1ncc(CN2CCC3(CCN(c4cc(C)nc5ccccc45)C3)C2)s1 (single isomer, unassigned; (+)) | 17 nM | 5 nM | bioavailability [8]: 23.1%; AUC(0-t) at 24 h [9]: 1940 ng·h/mL; Cmax [10]: 331 ng/mL; Vd [11]: 17.8 L/kg; clearance [12]: 55.8 mL/min/kg; microsomal CLint at 1 h, 1 µM (in vitro [3]): 15 µL/min/mg; microsomal CLint at 1 h, 1 µM (in vitro [4]): < 8 µL/min/mg |
| CC(=O)Nc1ncc(CN2CCC3(CCN(c4cc(C)nc5ccccc45)C3)C2)s1 (single isomer, unassigned; (-)) | 263 nM | 25 nM |  |
